Experimental data reported in ChEMBL document CHEMBL4350998, “Design, synthesis, and structure-activity relationship studies of l-amino alcohol derivatives as broad-spectrum antifungal agents” (Eur J Med Chem, 2019).
Converted amounts (≈) assume the structure as drawn.

Key:
Candida albicans [1] = assay: Antifungal activity against Candida albicans ATCC SC5314 assessed as inhibition of visible microbial growth by NCCLS protocol based method; type: functional
Outline: (§1)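 Compounds dissolved in DMSO and serially diluted into growth medium. MIC was read as the lowest concentration that inhibited visible fungal growth.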

Candida albicans [2] = assay: Antifungal activity against Candida albicans SC5314; type: functional
Candida albicans [3] = assay: Antifungal activity against Candida albicans CPCC 400523 assessed as inhibition of visible microbial growth by NCCLS protocol based method; type: functional
Aspergillus fumigatus = assay: Antifungal activity against Aspergillus fumigatus CGMCC 3.7795 assessed as inhibition of visible microbial growth by NCCLS protocol based method; type: functional; outline: as §1
Cryptococcus neoformans = assay: Antifungal activity against Cryptococcus neoformans CGMCC 2.3161 assessed as inhibition of visible microbial growth by NCCLS protocol based method; type: functional; outline: as §1
Candida tropicalis = assay: Antifungal activity against Candida tropicalis CGMCC 2.3739 assessed as inhibition of visible microbial growth by NCCLS protocol based method; type: functional; outline: as §1
[4] = Cytotoxicity in human A549 cells assessed as reduction in cell viability at 0.40 uM/L incubated for 24 hrs by MTT assay relative to control; type: cell-based; settings: read-out: INH
Outline: (§2)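 A549 cells were seeded at 3000 cells/well and preincubated for 16 h at 37 °C, 5% CO2. Medium was then replaced with fresh medium holding compound (DMSO stock diluted to final 0.08, 0.4, 2.0, 10 or 50 μM/L). Exposure lasted 24 h at 37 °C, 5% CO2, followed by MTT for 4 h and absorbance at 490 nm. Results are given as % inhibition.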

[5] = Stability in human plasma assessed as parent compound remaining at 100 uM after 120 mins LC/MS/MS analysis relative to control; type: ADME, cell-free; settings: read-out: Stability
Outline: (§3)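 Thawed human plasma was cleared at 4000 rpm and spiked from a 100 μM dosing solution to a final 2 μM, in duplicate, at 37 °C. Propantheline served as positive control. Sampling at 0, 10, 30, 60 and 120 min into ACN/MeOH stop solution with tolbutamide and labetalol internal standards. After centrifugation, supernatant was diluted with water and run by LC/MS/MS. % remaining was taken from the analyte/IS peak-area ratio, with no standard curve.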

Candida albicans [6] = assay: Antifungal activity against fluconazole-resistant Candida albicans Strain CaR assessed as inhibition of visible microbial growth by NCCLS protocol based method; type: functional
Outline: (§4)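 Broth dilution MIC against clinical fluconazole-resistant C. albicans isolates from AIDS patients. Compounds dissolved in DMSO and serially diluted into growth medium. MIC was taken as the lowest concentration that inhibits visible fungal growth. Fluconazole and itraconazole served as positive controls.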

[7] = Cytotoxicity in human A549 cells assessed as reduction in cell viability at 10 uM/L incubated for 24 hrs by MTT assay relative to control; type: cell-based; settings: read-out: INH; outline: as §2
[8] = Cytotoxicity in human A549 cells assessed as reduction in cell viability at 0.08 uM/L incubated for 24 hrs by MTT assay relative to control; type: cell-based; settings: read-out: INH; outline: as §2
[9] = Cytotoxicity in human A549 cells assessed as reduction in cell viability at 50 uM/L incubated for 24 hrs by MTT assay relative to control; type: cell-based; settings: read-out: INH; outline: as §2
Candida albicans [10] = assay: Antifungal activity against fluconazole-resistant Candida albicans Strain 17# assessed as inhibition of visible microbial growth by NCCLS protocol based method; type: functional; outline: as §4
[11] = Cytotoxicity in human A549 cells assessed as reduction in cell viability at 2 uM/L incubated for 24 hrs by MTT assay relative to control; type: cell-based; settings: read-out: INH; outline: as §2
[12] = Stability in human plasma assessed as parent compound remaining at 100 uM after 60 mins LC/MS/MS analysis relative to control; type: ADME, cell-free; settings: read-out: Stability; outline: as §3
[13] = molecular target: T1, Lanosterol 14-alpha demethylase (Candida albicans (strain SC5314 / ATCC MYA-2876) (Yeast), UniProt P10613); assay: Inhibition of CYP51 in Candida albicans ATCC SC5314 assessed as eburicol level at 8 ug/ml incubated for 16 hrs by GC/MS analysis (reference value: 0%); design: scale not given: the % may be the effect or the level left; settings: candida albicans sc5314, 16 h
T1 sequence (P10613 whole entry): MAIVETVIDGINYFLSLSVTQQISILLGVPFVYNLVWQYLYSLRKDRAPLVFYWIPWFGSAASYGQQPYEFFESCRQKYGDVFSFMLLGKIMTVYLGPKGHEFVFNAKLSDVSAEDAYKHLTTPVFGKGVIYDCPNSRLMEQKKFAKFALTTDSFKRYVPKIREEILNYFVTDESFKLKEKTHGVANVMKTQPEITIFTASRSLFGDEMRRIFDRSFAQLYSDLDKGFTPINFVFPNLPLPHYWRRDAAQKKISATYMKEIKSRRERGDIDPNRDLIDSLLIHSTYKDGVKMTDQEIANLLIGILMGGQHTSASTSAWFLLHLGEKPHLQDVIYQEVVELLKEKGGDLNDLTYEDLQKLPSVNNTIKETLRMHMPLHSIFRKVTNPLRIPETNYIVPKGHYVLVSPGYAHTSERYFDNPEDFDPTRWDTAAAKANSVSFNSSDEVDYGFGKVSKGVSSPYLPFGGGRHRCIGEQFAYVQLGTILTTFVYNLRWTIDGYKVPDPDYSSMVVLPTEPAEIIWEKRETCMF

[14] = molecular target: T1, Lanosterol 14-alpha demethylase; assay: Inhibition of CYP51 in Candida albicans ATCC SC5314 assessed as obtusifoliol level at 0.13 ug/ml incubated for 16 hrs by GC/MS analysis (reference value: 0%); design: scale not given: the % may be the effect or the level left; settings: candida albicans sc5314, 16 h
[15] = molecular target: T1, Lanosterol 14-alpha demethylase; assay: Inhibition of CYP51 in Candida albicans ATCC SC5314 assessed as obtusifoliol level at 2 ug/ml incubated for 16 hrs by GC/MS analysis (reference value: 0%); design: scale not given: the % may be the effect or the level left; settings: candida albicans sc5314, 16 h
[16] = molecular target: T1, Lanosterol 14-alpha demethylase; assay: Inhibition of CYP51 in Candida albicans ATCC SC5314 assessed as lanosterol level at 0.5 ug/ml incubated for 16 hrs by GC/MS analysis (reference value: 0%); design: scale not given: the % may be the effect or the level left; settings: candida albicans sc5314, 16 h
[17] = molecular target: T1, Lanosterol 14-alpha demethylase; assay: Inhibition of CYP51 in Candida albicans ATCC SC5314 assessed as ergosterol level at 0.13 ug/ml incubated for 16 hrs by GC/MS analysis (reference value: 100%); design: scale not given: the % may be the effect or the level left; settings: candida albicans sc5314, 16 h
[18] = molecular target: T1, Lanosterol 14-alpha demethylase; assay: Inhibition of CYP51 in Candida albicans ATCC SC5314 assessed as eburicol level at 0.13 ug/ml incubated for 16 hrs by GC/MS analysis (reference value: 0%); design: scale not given: the % may be the effect or the level left; settings: candida albicans sc5314, 16 h
[19] = molecular target: T1, Lanosterol 14-alpha demethylase; assay: Inhibition of CYP51 in Candida albicans ATCC SC5314 assessed as obtusifoliol level at 0.5 ug/ml incubated for 16 hrs by GC/MS analysis (reference value: 0%); design: scale not given: the % may be the effect or the level left; settings: candida albicans sc5314, 16 h
[20] = molecular target: T1, Lanosterol 14-alpha demethylase; assay: Inhibition of CYP51 in Candida albicans ATCC SC5314 assessed as ergosterol level at 2 ug/ml incubated for 16 hrs by GC/MS analysis (reference value: 100%); design: scale not given: the % may be the effect or the level left; settings: candida albicans sc5314, 16 h
[21] = molecular target: T1, Lanosterol 14-alpha demethylase; assay: Inhibition of CYP51 in Candida albicans ATCC SC5314 assessed as lanosterol level at 0.13 ug/ml incubated for 16 hrs by GC/MS analysis (reference value: 0%); design: scale not given: the % may be the effect or the level left; settings: candida albicans sc5314, 16 h
[22] = molecular target: T1, Lanosterol 14-alpha demethylase; assay: Inhibition of CYP51 in Candida albicans ATCC SC5314 assessed as ergosterol level at 8 ug/ml incubated for 16 hrs by GC/MS analysis (reference value: 100%); design: scale not given: the % may be the effect or the level left; settings: candida albicans sc5314, 16 h
[23] = molecular target: T1, Lanosterol 14-alpha demethylase; assay: Inhibition of CYP51 in Candida albicans ATCC SC5314 assessed as eburicol level at 2 ug/ml incubated for 16 hrs by GC/MS analysis (reference value: 0%); design: scale not given: the % may be the effect or the level left; settings: candida albicans sc5314, 16 h
[24] = molecular target: T1, Lanosterol 14-alpha demethylase; assay: Inhibition of CYP51 in Candida albicans ATCC SC5314 assessed as lanosterol level at 8 ug/ml incubated for 16 hrs by GC/MS analysis (reference value: 0%); design: scale not given: the % may be the effect or the level left; settings: candida albicans sc5314, 16 h
[25] = molecular target: T1, Lanosterol 14-alpha demethylase; assay: Inhibition of CYP51 in Candida albicans ATCC SC5314 assessed as lanosterol level at 2 ug/ml incubated for 16 hrs by GC/MS analysis (reference value: 0%); design: scale not given: the % may be the effect or the level left; settings: candida albicans sc5314, 16 h
[26] = molecular target: T1, Lanosterol 14-alpha demethylase; assay: Inhibition of CYP51 in Candida albicans ATCC SC5314 assessed as ergosterol level at 0.5 ug/ml incubated for 16 hrs by GC/MS analysis (reference value: 100%); design: scale not given: the % may be the effect or the level left; settings: candida albicans sc5314, 16 h
[27] = molecular target: T1, Lanosterol 14-alpha demethylase; assay: Inhibition of CYP51 in Candida albicans ATCC SC5314 assessed as obtusifoliol level at 8 ug/ml incubated for 16 hrs by GC/MS analysis (reference value: 0%); design: scale not given: the % may be the effect or the level left; settings: candida albicans sc5314, 16 h
[28] = molecular target: T1, Lanosterol 14-alpha demethylase; assay: Inhibition of CYP51 in Candida albicans ATCC SC5314 assessed as eburicol level at 0.5 ug/ml incubated for 16 hrs by GC/MS analysis (reference value: 0%); design: scale not given: the % may be the effect or the level left; settings: candida albicans sc5314, 16 h
[29] = molecular target: T1, Lanosterol 14-alpha demethylase; assay: Inhibition of CYP51 in Candida albicans ATCC SC5314 assessed as change in sterol components incubated for 16 hrs by GC/MS analysis; settings: candida albicans sc5314, 16 h

Structure (SMILES)	MIC (Candida albicans [1]) [µg/mL]	MIC (Candida albicans [3]) [µg/mL]	MIC (Aspergillus fumigatus) [µg/mL]	MIC (Cryptococcus neoformans) [µg/mL]	MIC (Candida tropicalis) [µg/mL]	cytotoxicity at 24 h, 0.4 µM [4] [%]	remaining at 2 h, 100 µM [5] [%]	MIC (Candida albicans [6]) [µg/mL]	cytotoxicity at 24 h, 10 µM [7] [%]	cytotoxicity at 24 h, 0.08 µM [8] [%]	cytotoxicity at 24 h, 50 µM [9] [%]	MIC (Candida albicans [10]) [µg/mL]	cytotoxicity at 24 h, 2 µM [11] [%]	remaining at 1 h, 100 µM [12] [%]	Activity [13] [%]	Activity [14] [%]	Activity [15] [%]	Activity [16] [%]	Activity [17] [%]	Activity [18] [%]	other results
CC(C)OC(=O)C(Cn1ccnc1)NC(=O)c1ccc(-c2ccccc2)cc1 (centres undefined)	< 0.03	0.25	> 64	2	< 0.06																MIC (Candida albicans [2]): 0.03 µg/mL (≈ 0.0795 µM)
CC[C@H](C)[C@@H](Cn1ccnc1)NC(=O)c1ccc(-c2ccccc2)cc1F	< 0.03	< 0.03	2	1	< 0.03	1	86.3	4	3.1	1.2	14	2	1.2	113							
CC[C@H](C)[C@@H](Cn1ccnc1)NC(=O)c1ccc(-c2ccccc2F)cc1F	< 0.03	0.06	2	1	< 0.03	6.6	92.6	8	8.3	5.4	13.9	2	7.3	114	44.9	0	23.8	21	98	0	Activity [19]: 12.2%; Activity [20]: 6.5%; Activity [21]: 2%; Activity [22]: 0%; Activity [23]: 49.7%; Activity [24]: 23.8%; Activity [25]: 20%; Activity [26]: 36%; Activity [27]: 31.3%; Activity [28]: 30.8%
OC(Cn1cncn1)(Cn1cncn1)c1ccc(F)cc1F [FLUCONAZOLE]	0.5	1	> 64	4	1			> 64				> 64			39.9	0	17.7	9.9	97.7	0	Activity [29]: Dose-dependent effect; Activity [19]: 0%; Activity [20]: 17.2%; Activity [21]: 2.3%; Activity [22]: 0%; Activity [23]: 37.1%; Activity [24]: 22.9%; Activity [25]: 28%; Activity [26]: 90.1%; Activity [27]: 37.2%; Activity [28]: 0%
